In brackets after ≈: the same amount, converted by molar mass. Several values for one entry are separate records, joined by “and”; a condition that tells them apart may be missing. Identical values can stand only once.
Columns and labels:
Mus musculus [1] = test: (§1) In vivo activity against triglycerides (TG) by using Alloxan-induced hyperlipoperoxidemia method in BALB/c mice after peroral administration at 100 mg/Kg dose; assay type: functional
Method in brief: (§2)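 Male BALB/c mice, 8 weeks old, were fasted 18 h and then given alloxan 75 mg/kg iv. Compound was dosed orally 30 min before and 24 and 30 h after alloxan. Cervical blood was taken at 48 h, diluted in saline and centrifuged. Serum LPO was measured by TBA method; cholesterol and TG by enzymatic kits. Values are % decrease versus alloxan controls without compound.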

Mus musculus [2] = test: In vivo activity against hypocholesterol (CHOL) by using Alloxan-induced hyperlipoperoxidemia method in BALB/c mice after peroral administration at 100 mg/Kg dose; assay type: functional; method in brief: as §2
Mus musculus [3] = test: In vivo activity against serum lipid peroxidation level (s-LPO) by using Alloxan-induced hyperlipoperoxidemia method in BALB/c mice after peroral administration at 100 mg/Kg dose; assay type: functional; method in brief: as §2
Rattus norvegicus [4] = species: Rattus norvegicus; test: In vitro inhibitory activity against rat microsomal lipid peroxidation (m-LPO); assay type: functional
Method in brief: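 Lipid peroxidation used rat liver microsomes driven by ferrous sulfate/cysteine, per the Malvy et al. approach. IC50 is given in µg/mL.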

Mus musculus [5] = test: Hypoglycemic activity at dose 50 mg/Kg in KK-mice after peroral administration; assay type: functional
Method in brief: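 Male KK-mice, a genetically diabetic NIDDM model, were housed singly from 8 weeks of age and used at about 4-5 months once body weight exceeded 40 g. Compound was suspended in 0.5% carboxymethylcellulose saline and dosed orally 18 h before tail-vein blood sampling into heparinized tubes. Plasma glucose was measured with a glucose analyzer. Values are % decrease versus vehicle-dosed controls run simultaneously.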

Mus musculus [6] = test: In vivo activity against triglycerides (TG) by using Alloxan-induced hyperlipoperoxidemia method in BALB/c mice after peroral administration at 300 mg/Kg dose; assay type: functional; method in brief: as §2
Mus musculus [7] = test: In vivo activity against hypocholesterol (CHOL) by using Alloxan-induced hyperlipoperoxidemia method in BALB/c mice after peroral administration at 300 mg/Kg dose; assay type: functional; method in brief: as §2
Mus musculus [8] = test: In vivo activity against serum lipid peroxidation level (s-LPO) by using Alloxan-induced hyperlipoperoxidemia method in BALB/c mice after peroral administration at 300 mg/Kg dose; assay type: functional; method in brief: as §2
Mus musculus [9] = test: In vivo activity against serum lipid peroxidation level (s-LPO) by using Alloxan-induced hyperlipoperoxidemia method in BALB/c mice after peroral administration at 50 mg/Kg dose; assay type: functional; method in brief: as §2
Mus musculus [10] = test: In vivo activity against triglycerides (TG) by Alloxan-induced hyperlipoperoxidemia method in BALB/c mice after peroral administration at 50 mg/Kg dose; assay type: functional; method in brief: as §2
Rattus norvegicus [11] = test: Liver weight in Wistar-Imamichi rats at 200 mg/Kg dose in 12 rats; assay type: functional
Rattus norvegicus [12] = species: Rattus norvegicus; test: Hypotriglyceridemic activity of Wistar-Imamichi rats in 12 animals
Mus musculus [13] = test: In vivo activity against triglycerides (TG) by using Alloxan-induced hyperlipoperoxidemia method in BALB/c mice after peroral administration at 300 mg/kg dose; assay type: functional; settings: route oral; method in brief: as §2
Mus musculus [14] = test: In vivo activity against hypocholesterol (CHOL) by using Alloxan-induced hyperlipoperoxidemia method in BALB/c mice after peroral administration at 100 mg/kg dose; assay type: functional; settings: route oral; method in brief: as §2
Mus musculus [15] = test: In vivo activity against serum lipid peroxidation level (s-LPO) by using Alloxan-induced hyperlipoperoxidemia method in BALB/c mice after peroral administration at 100 mg/kg dose; assay type: functional; settings: route oral; method in brief: as §2
Mus musculus [16] = test: In vivo activity against serum lipid peroxidation level (s-LPO) by using Alloxan-induced hyperlipoperoxidemia method in BALB/c mice after peroral administration at 300 mg/kg dose; assay type: functional; settings: route oral; method in brief: as §2
Mus musculus [17] = test: In vivo activity against triglycerides (TG) by using Alloxan-induced hyperlipoperoxidemia method in BALB/c mice after peroral administration at 200 mg/Kg dose; assay type: functional; method in brief: as §2
Mus musculus [18] = test: In vivo activity against hypocholesterol (CHOL) by using Alloxan-induced hyperlipoperoxidemia method in BALB/c mice after peroral administration at 200 mg/Kg dose; assay type: functional; method in brief: as §2
Mus musculus [19] = test: In vivo activity against serum lipid peroxidation level (s-LPO) by using Alloxan-induced hyperlipoperoxidemia method in BALB/c mice after peroral administration at 200 mg/Kg dose; assay type: functional; method in brief: as §2
Mus musculus [20] = test: In vivo activity against triglycerides (TG) by using Alloxan-induced hyperlipoperoxidemia method in BALB/c mice after peroral administration at 10 mg/Kg dose; assay type: functional; method in brief: as §2
Mus musculus [21] = test: In vivo activity against hypocholesterol (CHOL) by Alloxan-induced hyperlipoperoxidemia method in BALB/c mice after peroral administration at 50 mg/Kg dose; assay type: functional; method in brief: as §2
Mus musculus [22] = test: In vivo activity against hypocholesterol (CHOL) by using Alloxan-induced hyperlipoperoxidemia method in BALB/c mice after peroral administration at 10 mg/Kg dose; assay type: functional; method in brief: as §2
Mus musculus [23] = test: In vivo activity against serum lipid peroxidation level (s-LPO) by using Alloxan-induced hyperlipoperoxidemia method in BALB/c mice after peroral administration at 10 mg/Kg dose; assay type: functional; method in brief: as §2
Mus musculus [24] = test: as §1; assay type: functional; method in brief: as §2; remark: listed apart in the source

Compound	Decrease (Mus musculus [1])	Decrease (Mus musculus [2])	Decrease (Mus musculus [3])	IC50 (Rattus norvegicus [4])	also measured
CCC1(COc2ccc(CC3SC(=O)NC3=O)cc2)CCc2c(C)c(O)c(C)c(C)c2O1 (centres undefined)	14%	19.5%	17.6%	0.1 µg/mL (≈ 0.22 µM)	–
Cc1cc2c(cc1O)CCC(C)(COc1ccc(CC3SC(=O)NC3=O)cc1)O2 (centres undefined)	–	–	–	0.3 µg/mL (≈ 0.726 µM)	–
Cc1c(C)c2c(c(C)c1OC(=O)c1cccnc1)CCC(C)(COc1ccc(CC3SC(=O)NC3=O)cc1)O2 (centres undefined)	–	–	–	< 0.1 µg/mL	–
CC1(COc2ccc(CC3SC(=O)NC3=O)cc2)CCc2cc(O)c(C(C)(C)C)cc2O1 (centres undefined)	-48.6%	5.6%	16.1%	< 0.1 µg/mL	Decrease (Mus musculus [5]): 28.5%
COc1c(O)c(C)c2c(c1OC)OC(C)(CCOc1ccc(CC3SC(=O)NC3=O)cc1)CC2 (centres undefined)	–	–	–	0.3 µg/mL (≈ 0.615 µM)	–
Cc1c(C)c2c(c(C)c1O)CCC(C)(CCOc1ccc(CC3SC(=O)NC3=O)cc1)O2 (centres undefined)	–	–	–	< 0.1 µg/mL	–
CC1(CCOc2ccc(CC3SC(=O)NC3=O)cc2)CCc2cc(O)c(C(C)(C)C)cc2O1 (centres undefined)	–	–	–	0.1 µg/mL (≈ 0.213 µM)	–
CCCC(=O)Oc1c(C)c(C)c2c(c1C)CCC(C)(COc1ccc(CC3SC(=O)NC3=O)cc1)O2 (centres undefined)	–	–	–	< 0.1 µg/mL	–
Cc1cc(C(C)(C)C)c(O)c(C(C)(C)C)c1 [BUTYLATED HYDROXYTOLUENE]	–	–	–	0.1 µg/mL (≈ 0.454 µM)	–
CC1(COc2ccc(CC3SC(=O)NC3=O)cc2)CCCCC1 (centres undefined) [CIGLITAZONE]	7.9%	10.8%	18.7%	> 1 µg/mL	–
CCOC(=O)C(C)(C)Oc1ccc(Cl)cc1 [CLOFIBRATE]	19.6%	5.9%	26.6%	> 1 µg/mL	Decrease (Mus musculus [6]): 22.8%; Decrease (Mus musculus [7]): 6.8%; Decrease (Mus musculus [8]): 37.6%; Decrease (Mus musculus [9]): 2.8%; Decrease (Mus musculus [10]): 1.1%; Increase (Rattus norvegicus [11]): 37.2%; Decrease (Rattus norvegicus [12]): 37.6%
Cc1ccc(C)c(OCCCC(C)(C)C(=O)O)c1 [GEMFIBROZIL]	–	–	–	> 1 µg/mL	Decrease (Mus musculus [13]): 12.3% and 15.9%; Decrease (Mus musculus [14]): 3.2%; Decrease (Mus musculus [15]): 12.3%; Decrease (Mus musculus [16]): 20.5%; Decrease (Rattus norvegicus [12]): 39.4%
CC(C)(Sc1cc(C(C)(C)C)c(O)c(C(C)(C)C)c1)Sc1cc(C(C)(C)C)c(O)c(C(C)(C)C)c1 [PROBUCOL]	-5.3%	-1.1%	5.8%	> 1 µg/mL	Decrease (Mus musculus [17]): -25.2%; Decrease (Mus musculus [6]): -3%; Decrease (Mus musculus [18]): -9.7%; Decrease (Mus musculus [7]): 0.8%; Decrease (Mus musculus [19]): -22.1%; Decrease (Mus musculus [8]): 6.1%; Increase (Rattus norvegicus [11]): 0.2%
CC(=O)Oc1c(C)c(C)c2c(c1C)CCC(C)(CCC[C@H](C)CCC[C@H](C)CCCC(C)C)O2 (some centres undefined) [TOCOPHEROL ACETATE]	27.3%	10.7%	46.1%	> 1 µg/mL	Decrease (Mus musculus [20]): 36.5%; Decrease (Mus musculus [6]): 16.1%; Decrease (Mus musculus [21]): 8.3%; Decrease (Mus musculus [22]): 20.4%; Decrease (Mus musculus [7]): 9.1%; Decrease (Mus musculus [23]): 23.5%; Decrease (Mus musculus [8]): 56.6%; Decrease (Mus musculus [9]): 27.9%; Decrease (Mus musculus [10]): 5.2%
Cc1c(C)c2c(c(C)c1O)CCC(C)(COc1ccc(CC3SC(=O)NC3=O)cc1)O2 (centres undefined) [TROGLITAZONE]	57.5%	–	54.3%	0.1 µg/mL (≈ 0.226 µM)	Decrease (Mus musculus [5]): 38.5%; Decrease (Mus musculus [24]): 57.5%; Decrease (Mus musculus [21]): 19.7%; Decrease (Mus musculus [9]): 36%; Decrease (Mus musculus [10]): 31.9%

Source: ChEMBL document CHEMBL1124681, “Studies on hindered phenols and analogues. 1. Hypolipidemic and hypoglycemic agents with ability to inhibit lipid peroxidation” (J Med Chem, 1989)
